Reference: ChEMBL document CHEMBL1141231, “Discovery and development of a new class of potent, selective, orally active oxytocin receptor antagonists” (J Med Chem, 2005)
pIC50, pKi: −log10 of the molar value. Where a SMILES comes first, the peptide text is derived from it. Bridges are numbered along the chain shown (N, C = ends). [ ]: non-standard residue; d: D form. Orn = NCCC[C@H](N)C(=O)O; Mpa = O=C(O)CCS

Legend:
[1] = biological target: T1, Vasopressin V1a receptor (Homo sapiens, UniProt P37288); test: Displacement of [125I]LVA antagonist from human vasopressin 1a receptor expressed in HEK293-EBNA cells; type: cell-based
Target sequence in this assay (P37288 whole entry): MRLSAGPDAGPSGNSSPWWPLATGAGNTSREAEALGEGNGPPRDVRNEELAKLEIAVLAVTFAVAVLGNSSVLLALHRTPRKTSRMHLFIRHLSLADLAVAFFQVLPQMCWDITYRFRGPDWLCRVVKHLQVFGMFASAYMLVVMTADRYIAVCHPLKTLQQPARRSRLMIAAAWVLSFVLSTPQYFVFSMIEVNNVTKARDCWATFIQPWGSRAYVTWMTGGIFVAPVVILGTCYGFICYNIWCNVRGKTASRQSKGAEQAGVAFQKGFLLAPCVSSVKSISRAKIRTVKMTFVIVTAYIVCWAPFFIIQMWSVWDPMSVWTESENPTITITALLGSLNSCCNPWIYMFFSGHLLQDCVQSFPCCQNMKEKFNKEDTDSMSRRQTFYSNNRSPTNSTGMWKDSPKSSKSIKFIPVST

[2] = biological target: T2, Oxytocin receptor (Rattus norvegicus) (UniProt P70536); test: Inhibition of oxytocin-induced uterine contractions in nonpregnant rats administered at 10 mg/kg, iv; type: functional, organism-based; set-up: dose 10 mg/kg
T2 sequence (whole entry): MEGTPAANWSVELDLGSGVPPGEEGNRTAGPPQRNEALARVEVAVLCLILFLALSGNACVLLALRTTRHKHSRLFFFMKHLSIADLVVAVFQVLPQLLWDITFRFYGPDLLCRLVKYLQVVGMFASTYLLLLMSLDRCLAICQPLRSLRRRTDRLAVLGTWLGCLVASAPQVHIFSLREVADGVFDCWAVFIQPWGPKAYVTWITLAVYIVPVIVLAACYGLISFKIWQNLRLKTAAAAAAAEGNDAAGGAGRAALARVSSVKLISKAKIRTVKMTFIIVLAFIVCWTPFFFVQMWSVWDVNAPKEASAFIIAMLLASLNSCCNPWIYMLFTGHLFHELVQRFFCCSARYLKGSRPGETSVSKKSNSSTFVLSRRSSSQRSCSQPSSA
Outline: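 Anaesthetized nonpregnant rats; compound given as a solution by iv infusion in NP3S, PEG/saline or saline. Uterine intraluminal pressure AUC is read relative to the third OT injection. Inhibition is taken versus vehicle values at 5 min after OT administration.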

[3] = biological target: Cytochrome P450 2C9 (Homo sapiens, UniProt P11712); test: Inhibitory activity against cytochrome P450 2C9 isoform
[4] = organism: Homo sapiens; test: Selectivity for human vasopressin V1a receptor over human oxytocin receptor
[5] = Stability of compound in presence of rat liver microsomes; type: ADME
Outline: (§1)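 Liver microsomes (human or rat) at final […] in 0.1 M phosphate pH 7.4 with compound at final 40 µM (1% DMSO), preincubated at 37 °C; reaction started with 1 mM NADPH; stopped with cold acetonitrile at 0, 20 and 60 min.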

[6] = tested on: Liver microsomes; test: Stability of compound in presence of human liver microsomes; type: ADME, Microsome; outline: as §1
[7] = biological target: T3, Oxytocin receptor (Homo sapiens, UniProt P30559); test: biochemical; type: cell-based, HEK293-EBNA
T3 sequence (P30559 whole entry): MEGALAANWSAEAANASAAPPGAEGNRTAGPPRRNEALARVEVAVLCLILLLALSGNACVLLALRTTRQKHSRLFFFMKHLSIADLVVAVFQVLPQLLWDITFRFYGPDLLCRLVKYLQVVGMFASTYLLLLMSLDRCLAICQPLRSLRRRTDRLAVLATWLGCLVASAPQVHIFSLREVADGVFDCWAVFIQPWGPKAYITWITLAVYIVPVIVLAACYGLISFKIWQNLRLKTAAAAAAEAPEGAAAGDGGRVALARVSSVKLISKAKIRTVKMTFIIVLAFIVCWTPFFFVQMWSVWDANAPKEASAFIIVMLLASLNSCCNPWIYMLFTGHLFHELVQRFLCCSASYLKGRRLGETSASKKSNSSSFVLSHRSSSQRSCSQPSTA

[8] = biological target: T3, Oxytocin receptor; test: Inhibitory activity against human Oxytocin induced intracellular Calcium mobilization in human Oxytocin receptor transfected HEK293-EBNA cells; type: functional, cell-based
[9] = Solubility in saline; type: physicochemical
[10] = Solubility in aqueous medium; type: physicochemical; details: aqueous medium; read-out: Solubility
[11] = biological target: T4, Oxytocin receptor (Rattus norvegicus, UniProt P70536); test: Displacement of [125I]OVTA antagonist from rat oxytocin receptor expressed in HEK293-EBNA cells; type: cell-based
T4 sequence (P70536 whole entry): T2 sequence (whole entry)

[12] = biological target: T5, Oxytocin receptor (Homo sapiens) (UniProt P30559); test: Displacement of [125I]OVTA antagonist from human oxytocin receptor expressed in HEK293-EBNA cells at 10 uM; type: cell-based
T5 sequence (whole entry): T3 sequence (P30559 whole entry)

[13] = biological target: T1, Vasopressin V1a receptor; details: HEK293-EBNA, at 10 µM
Target sequence in this assay (P37288 whole entry, looked up): as the sequence (P37288 whole entry) above

[14] = biological target: Cytochrome P450 3A4 (Homo sapiens, UniProt P08684); test: Inhibitory activity against cytochrome P450 3A4 isoform; type: ADME
Outline: (§2)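 Baculovirus/insect-cell-expressed CYP isoforms are incubated with a specific fluorogenic substrate and several compound concentrations in 1% DMSO. Fluorescence of the product after a defined reaction time gives % inhibition at each concentration and the IC50.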

[15] = biological target: Cytochrome P450 2C19 (Homo sapiens, UniProt P33261); test: Inhibitory activity against cytochrome P450 2C19 isoform; type: ADME; outline: as §2
[16] = biological target: T2, Oxytocin receptor (Rattus norvegicus); test: In vivo efficacy against oxytocin-induced uterine contractions in nonpregnant rats administered iv; type: functional, organism-based
Outline: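 Anaesthetized nonpregnant rats; compound given as a solution by iv infusion in NP3S, PEG/saline or saline. Contractions read as AUC of intraluminal uterine pressure over 35 min, relative to the third OT injection, and expressed as % inhibition versus a vehicle group. ED50 is taken from a dose-response curve of peak inhibition values.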

[17] = biological target: T2, Oxytocin receptor (Rattus norvegicus); test: Inhibition of oxytocin-induced uterine contractions in nonpregnant rats administered at 30 mg/kg, po; type: functional, organism-based; set-up: dose 30 mg/kg
Outline: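 Anaesthetized nonpregnant rats dosed orally by esophagus cannulation with a solution in NP3S, PEG/saline or saline. Uterine intraluminal pressure AUC is read versus vehicle. The value is the maximum inhibition within a 3 h interval after OT administration.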

[18] = Inhibitory activity against cytochrome P450; type: ADME
Outline: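 Baculovirus/insect-cell expressed CYP isoforms incubated with compound at several concentrations in 1% DMSO plus isoform-specific fluorogenic substrate; fluorescence after a fixed reaction time used to compute % inhibition and IC50.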

Chain of Cytochrome P450 2C9 (P11712 whole entry, canonical isoform): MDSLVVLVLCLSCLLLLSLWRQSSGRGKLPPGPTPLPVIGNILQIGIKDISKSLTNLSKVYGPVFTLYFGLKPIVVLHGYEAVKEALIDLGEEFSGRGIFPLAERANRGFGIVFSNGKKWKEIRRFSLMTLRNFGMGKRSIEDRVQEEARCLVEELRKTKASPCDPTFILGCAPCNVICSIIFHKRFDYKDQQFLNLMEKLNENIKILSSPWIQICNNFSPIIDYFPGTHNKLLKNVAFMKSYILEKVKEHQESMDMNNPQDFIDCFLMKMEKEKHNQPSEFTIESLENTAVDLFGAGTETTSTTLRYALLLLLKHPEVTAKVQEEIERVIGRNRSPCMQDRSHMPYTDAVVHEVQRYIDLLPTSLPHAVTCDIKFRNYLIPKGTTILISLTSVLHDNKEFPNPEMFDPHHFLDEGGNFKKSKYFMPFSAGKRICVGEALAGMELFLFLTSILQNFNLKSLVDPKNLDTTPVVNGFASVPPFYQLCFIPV
Chain of Cytochrome P450 3A4 (P08684 whole entry, canonical isoform): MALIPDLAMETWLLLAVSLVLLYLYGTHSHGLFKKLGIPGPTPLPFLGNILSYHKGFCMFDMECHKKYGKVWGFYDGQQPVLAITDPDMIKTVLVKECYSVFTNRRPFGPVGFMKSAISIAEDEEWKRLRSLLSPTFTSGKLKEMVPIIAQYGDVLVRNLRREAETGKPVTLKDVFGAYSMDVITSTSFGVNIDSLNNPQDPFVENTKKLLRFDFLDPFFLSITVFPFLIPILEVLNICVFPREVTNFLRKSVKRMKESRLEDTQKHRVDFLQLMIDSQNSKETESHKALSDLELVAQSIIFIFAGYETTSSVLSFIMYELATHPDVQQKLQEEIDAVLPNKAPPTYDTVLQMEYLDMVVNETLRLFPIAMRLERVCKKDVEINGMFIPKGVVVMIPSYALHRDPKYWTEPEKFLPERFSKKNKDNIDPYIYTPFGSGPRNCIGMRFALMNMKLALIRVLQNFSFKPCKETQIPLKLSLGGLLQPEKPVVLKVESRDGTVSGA
Chain of Cytochrome P450 2C19 (P33261 whole entry, canonical isoform): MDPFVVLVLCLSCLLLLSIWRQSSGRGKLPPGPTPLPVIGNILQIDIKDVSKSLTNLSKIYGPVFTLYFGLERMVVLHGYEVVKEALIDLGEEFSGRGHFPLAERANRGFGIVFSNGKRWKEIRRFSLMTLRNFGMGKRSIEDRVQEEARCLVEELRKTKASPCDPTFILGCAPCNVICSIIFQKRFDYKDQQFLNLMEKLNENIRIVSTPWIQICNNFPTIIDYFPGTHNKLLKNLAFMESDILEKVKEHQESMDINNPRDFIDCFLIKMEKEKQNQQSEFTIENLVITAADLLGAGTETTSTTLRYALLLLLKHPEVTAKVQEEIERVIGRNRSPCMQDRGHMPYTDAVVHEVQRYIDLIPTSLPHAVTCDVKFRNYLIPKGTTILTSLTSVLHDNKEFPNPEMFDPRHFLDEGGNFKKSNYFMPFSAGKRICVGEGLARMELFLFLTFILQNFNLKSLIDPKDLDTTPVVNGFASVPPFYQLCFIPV

SMILES | pKi [1] | Ratio Ki [4] | pKi [7] | pKi [11] | inhibition [12] [%] | inhibition [13] [%] | metabolised [5] [%] | MET [6] [%] | solubility [9] [µg/mL] | solubility [10] [µg/mL] | further results
COCCOCCOc1ccc(S(=O)(=O)N(CC(=O)N/N=C2\C(=O)Nc3ccccc32)c2ccc(Cl)cc2)cc1 | 6.29 | 176 | 8.52 | 7.92 |  |  | 89 | 79 | < 1 | < 1 | inhibition [2]: 23.3%; pIC50 [3]: 6.48; pIC50 [8]: 8.15
O=C(CN(c1ccc(Cl)cc1)S(=O)(=O)c1ccc(NCCN2CCOCC2)cc1)N/N=C1\C(=O)Nc2ccccc21 | 6.24 | 84 | 8.15 | 7.60 |  |  | 40 | 73 |  |  | pIC50 [14]: 6.51
CCOc1ccc(C[C@H]2NC(=O)CCSSC[C@@H](C(=O)N3CCC[C@H]3C(=O)N[C@@H](CCCN)C(=O)NCC(N)=O)NC(=O)[C@H](CC(N)=O)NC(=O)[C@H]([C@@H](C)O)NC(=O)[C@H]([C@@H](C)CC)NC2=O)cc1 [ATOSIBAN] ([Mpa][dY](Et)ITNCP[Orn]G-NH2; disulfide 1-6) | 9.20 |  | 7.57 | 7.12 |  |  |  |  |  |  | pIC50 [8]: 7.23
O=C(CN(c1ccc(Cl)cc1)S(=O)(=O)c1ccc(CCCO)cc1)N/N=C1\C(=O)Nc2ccccc21 | 6.21 | 150 | 8.39 |  |  |  | 31 | 34 | < 1 | < 1 | pIC50 [3]: 6.46; pIC50 [8]: 7.49; pIC50 [15]: 7.30
O=C(CCc1ccc(S(=O)(=O)N(CC(=O)N/N=C2\C(=O)Nc3ccccc32)c2ccc(Cl)cc2)cc1)NCCCO | 7.03 | 102 | 9.05 |  |  |  |  |  | < 1 | < 1 | 
O=C(CN(c1ccc(Cl)cc1)S(=O)(=O)c1ccc(OCCN2CCOCC2)cc1)N/N=C1\C(=O)Nc2ccccc21 | 6.88 | 148 | 9.05 | 8.10 |  |  | 21 | 57 |  |  | ED50 [16]: 9.4 mg/kg; inhibition [17]: 30%; inhibition [2]: 43%; pIC50 [18]: < 6.00

Further lines, with some results ahead:

pKi [1] | Ratio Ki [4] | pKi [7] | pKi [11] | inhibition [12] [%] | inhibition [13] [%] | SMILES | metabolised [5] [%] | MET [6] [%] | solubility [9] [µg/mL] | solubility [10] [µg/mL] | further results
 |  |  |  | < 50 | < 50 | O=C(CN(CCc1ccccc1)S(=O)(=O)c1ccccc1)N1CCc2ccccc2C1 |  |  |  |  | 
 |  |  |  | < 50 | < 50 | Cc1ccc(N(CC(=O)N/N=C/c2ccccc2F)S(=O)(=O)c2ccccc2)cc1 |  |  |  |  | 
 |  |  |  | < 50 | < 50 | O=C(CN(c1ccc(Cl)cc1)S(=O)(=O)c1ccccc1)Nc1ccccc1 |  |  |  |  | 
 | 100 |  |  |  |  | CCOc1ccc(S(=O)(=O)N(CC(=O)N/N=C2\C(=O)Nc3ccccc32)c2ccc(C)cc2)cc1 |  |  |  |  | ED50 [16]: 10 mg/kg; inhibition [2]: 49.9%
5.93 | 171 | 8.15 | 7.48 |  |  | COCCOc1ccc(S(=O)(=O)N(CC(=O)N/N=C2\C(=O)Nc3ccccc32)c2ccc(Cl)cc2)cc1 |  |  | < 1 | < 1 | 
 |  |  |  | < 50 | < 50 | COc1ccccc1/C=N/NC(=O)CN(c1ccc(C)cc1)S(=O)(=O)c1ccccc1 |  |  |  |  | 
 |  |  |  | < 50 | < 50 | CCN(CC)C(=O)CN(c1ccc(OC)cc1)S(=O)(=O)c1ccccc1 |  |  |  |  | 
